Molecular target: Kappa-type opioid receptor (Rattus norvegicus) (UniProt P34975)
Experiment: Agonist activity at rat cloned kappa opioid receptor expressed in CHO cells assessed as inhibition of forskolin-induced cAMP production by scintillation counting relative to Dyn A-(1-13)NH2
Assay type: functional, cell-based
Conditions: concentration not given here
Summary of the method: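 CHO cells stably expressing cloned rat κ receptor, washed in F12 and labelled 4 h with [3H]adenine. Then 40 min at 37 °C with 50 μM forskolin, peptidase inhibitors (bestatin, captopril, L-leucyl-L-leucine) and peptide at 0.1–10,000 nM in 10-fold steps. [3H]cAMP isolated on cation exchange resin and alumina, [14C]cAMP added for recovery, scintillation counted. Efficacy relative to Dyn A-(1-13)NH2. Mean ± SEM, ≥3 assays.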

Sequence of Kappa-type opioid receptor (Rattus norvegicus) (P34975 whole entry): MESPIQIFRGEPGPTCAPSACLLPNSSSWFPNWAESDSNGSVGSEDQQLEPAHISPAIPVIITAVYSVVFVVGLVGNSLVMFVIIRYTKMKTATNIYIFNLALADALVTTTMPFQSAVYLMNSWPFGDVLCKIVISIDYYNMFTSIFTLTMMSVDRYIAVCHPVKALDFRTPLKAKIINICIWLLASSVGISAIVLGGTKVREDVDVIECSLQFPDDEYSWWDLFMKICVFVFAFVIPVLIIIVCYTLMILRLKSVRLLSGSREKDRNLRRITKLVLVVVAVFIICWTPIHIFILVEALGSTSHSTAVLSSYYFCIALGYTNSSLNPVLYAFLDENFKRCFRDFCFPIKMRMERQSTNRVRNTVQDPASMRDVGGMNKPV

Compound	inhibition
N=C(N)NCCC[C@@H]1NC(=O)[C@@H](NC(=O)[C@H](Cc2ccccc2)NC(=O)CNC(=O)CNC(=O)[C@@H](N)Cc2ccc(O)cc2)C/C=C\C[C@@H](C(=O)N[C@@H](CCCNC(=N)N)C(=O)N2CCC[C@H]2C(=O)N[C@@H](CCCCN)C(N)=O)NC(=O)[C@H](CCCNC(=N)N)NC1=O	110%
CC[C@H](C)[C@H](NC(=O)[C@H](CCCN=C(N)N)NC(=O)[C@H](CCCN=C(N)N)NC(=O)[C@H](CC(C)C)NC(=O)[C@H](Cc1ccccc1)NC(=O)CNC(=O)CNC(=O)[C@@H](N)Cc1ccc(O)cc1)C(=O)N[C@@H](CCCN=C(N)N)C(=O)N1CCC[C@H]1C(=O)N[C@@H](CCCCN)C(N)=O	100%
